From ChEMBL document CHEMBL2384996 (J Med Chem, 2013)
Active and inactive are the calls of the source. The rule behind the calls is not given here.

Assays:
[1] = Antagonist activity at Gloeobacter violaceus ligand-gated ion channel expressed in Xenopus oocytes assessed as inhibition of MES buffer pH 5.5 -induced currents after 30 secs by voltage clamp technique; type: cell-based; conditions: Oocyte
Summary of the method: (§1)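 GLIC expressed in Xenopus oocytes, two-electrode voltage clamp. Current elicited by pH 5.5 MES buffer (100 mM NaCl, 3 mM KCl, 1 mM CaCl2, 1 mM MgCl2, 10 mM MES) for 30 sec to steady state. Compound then co-applied for 30 sec in the same pH 5.5 buffer, followed by washout with buffer alone. Oocytes held in Barth's medium after injection.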

Oocyte [2] = test: Inhibition of Gloeobacter violaceus ligand-gated ion channel expressed in Xenopus laevis oocytes assessed as inhibition of MES buffer pH 5.5 -induced currents at 1 mM after 30 secs by voltage clamp technique; type: cell-based; summary of the method: as §1
[3] = Dissociation constant, pKa of the compound; type: physicochemical
Oocyte [4] = test: Inhibition of Gloeobacter violaceus ligand-gated ion channel expressed in Xenopus laevis oocytes assessed as inhibition of buffer at pH 4 -induced currents at 100 uM after 30 secs by voltage clamp technique; type: cell-based
Gloeobacter violaceus [5] = test: Inhibition of Gloeobacter violaceus ligand-gated ion channel R105A mutant at 100 uM
Summary of the method: (§2)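 Alanine point mutants of GLIC expressed in Xenopus oocytes, voltage clamp. Compound co-applied with pH 5.5 buffer (100 mM NaCl, 3 mM KCl, 1 mM CaCl2, 1 mM MgCl2, 10 mM MES). Concentration-inhibition curves used for IC50; single-point inhibition taken at 100 μM, or at up to 1 mM. Mean ± sd, n ≥ 3 cells.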

Oocyte [6] = test: Selectivity ratio of IC50 for Gloeobacter violaceus ligand-gated ion channel R77A mutant to IC50 for wild-type Gloeobacter violaceus ligand-gated ion channel expressed in Xenopus oocytes; type: cell-based
[7] = Inhibition of Gloeobacter violaceus ligand-gated ion channel E177A mutant; summary of the method: as §2
[8] = Inhibition of Gloeobacter violaceus ligand-gated ion channel R105A mutant; summary of the method: as §2
[9] = Inhibition of Gloeobacter violaceus ligand-gated ion channel R77A mutant; summary of the method: as §2
Gloeobacter violaceus [10] = test: Inhibition of Gloeobacter violaceus ligand-gated ion channel E177A mutant at 100 uM; summary of the method: as §2
Gloeobacter violaceus [11] = test: Inhibition of Gloeobacter violaceus ligand-gated ion channel R133A mutant at 1 mM; summary of the method: as §2
[12] = Inhibition of Gloeobacter violaceus ligand-gated ion channel E181A mutant; summary of the method: as §2
Oocyte [13] = test: Selectivity ratio of IC50 for Gloeobacter violaceus ligand-gated ion channel E177A mutant to IC50 for wild-type Gloeobacter violaceus ligand-gated ion channel expressed in Xenopus oocytes; type: cell-based
Oocyte [14] = test: Inhibition of Gloeobacter violaceus ligand-gated ion channel expressed in Xenopus laevis oocytes assessed as inhibition of MES buffer-induced currents at 1 mM at pH 5.5 measured after wash-out by voltage clamp technique; type: cell-based
Gloeobacter violaceus [15] = test: Inhibition of Gloeobacter violaceus ligand-gated ion channel R77A mutant at 100 uM; summary of the method: as §2
Oocyte [16] = test: Selectivity ratio of IC50 for Gloeobacter violaceus ligand-gated ion channel R105A mutant to IC50 for wild-type Gloeobacter violaceus ligand-gated ion channel expressed in Xenopus oocytes; type: cell-based
Gloeobacter violaceus [17] = test: Inhibition of Gloeobacter violaceus ligand-gated ion channel E181A mutant at 100 uM; summary of the method: as §2
Oocyte [18] = test: Inhibition of Gloeobacter violaceus ligand-gated ion channel expressed in Xenopus laevis oocytes assessed as inhibition of MES buffer pH 5.5 -induced currents at 300 uM after 30 secs by voltage clamp technique; type: cell-based; summary of the method: as §1
Oocyte [19] = test: Inhibition of Gloeobacter violaceus ligand-gated ion channel expressed in Xenopus laevis oocytes assessed as inhibition of MES buffer pH 5.5 -induced currents at 100 uM after 30 secs by voltage clamp technique; type: cell-based
Summary of the method: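 GLIC-expressing oocytes kept in Barth's medium (88 mM NaCl, 1 mM KCl, 2.4 mM NaHCO3, 15 mM HEPES, 0.3 mM NaNO3, 0.7 mM CaCl2). Each cell was first given pH 5.5 buffer (100 mM NaCl, 3 mM KCl, 1 mM CaCl2, 1 mM MgCl2, 10 mM MES) for 30 sec. Compound was then co-applied in the same buffer for 30 sec, followed by washout. Mean ± sd, n ≥ 3 cells.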

Row | Compound | IC50 [1] [µM] | inhibition (Oocyte [2]) [%] | pKa [3] | other results
1 | COc1ccc(/C=C/C(=O)O)cc1O [ISOFERULIC ACID] | 13.5 | 98.5 |  | 
2 | COC(=O)/C=C/c1ccc(O)c(O)c1 [METHYLCAFFEATE] | 388 | 78 |  | 
3 | COc1ccc(/C=C/C(=O)O)cc1OC | 206 | 75.6 | 4.55 | 
4 | O=C(O)/C=C/c1cccc(C(F)(F)F)c1 | 25.3 | 94.6 | 4.6 | 
5 | CCNC(=O)/C=C/c1ccc(O)c(O)c1 | 295 | 81.6 |  | inhibition (Oocyte [4]; 300 uM, in the assay text read “at 300 uM” for “at 100 uM”): inactive
6 | O=C(O)CCc1ccc(O)c(O)c1 [DIHYDROCAFFEIC ACID] | 86.8 | 90.5 | 4.3 | 
7 | O=C(O)C(=C/C=C/c1ccccc1)C(=O)O | 83.5 | 92.2 | 3.45 | 
8 | O=C(O)c1ccc2ccccc2c1 [BETA-NAPHTOIC ACID] | 61.4 | 96.4 | 4.45 | 
9 | O=C(O)/C=C/c1ccc(O)c(O)c1 [CAFFEIC ACID] | 16.7 | 93.8 | 4.35 | inhibition (Gloeobacter violaceus [5]): 15%; Ratio IC50 (Oocyte [6]): > 10; IC50 [7]: 506 µM; IC50 [8]: 420 µM; IC50 [9]: 945 µM; inhibition (Gloeobacter violaceus [10]): 15%; inhibition (Gloeobacter violaceus [11]): inactive; IC50 [12]: 24.1 µM; Ratio IC50 (Oocyte [13]): > 10; inhibition (Oocyte [14]): inactive; inhibition (Gloeobacter violaceus [15]): 15%; inhibition (Oocyte [4]; 100 uM): inactive; Ratio IC50 (Oocyte [16]): > 10; inhibition (Gloeobacter violaceus [17]): 80%
10 | O=C(O)COc1ccccc1 | 53.3 | 98.5 | 3.2 | 
11 | O=C(O)/C=C/c1cccc(Cl)c1 [3-CHLORO-CINNAMIC ACID] | 13.7 | 95 | 4.8 | 
12 | NC(=O)/C=C/c1ccc(O)c(O)c1 | 347 |  |  | inhibition (Oocyte [18]): 51.6%
13 | O=C(O)C(=Cc1ccccc1)C(=O)O | 7940 | 25 | 3.5 | 
14 | OC/C=C/c1ccc(O)c(O)c1 | 73.9 | 95.2 |  | 
15 | O=C(O)/C=C/c1ccc(O)cc1 [COUMARIC ACID] | 9.59 |  |  | inhibition (Oocyte [18]): 91.4%
16 | O=C(O)/C=C/c1ccccc1 [CINNAMIC ACID] | 34.6 | 97.5 |  | 
17 | CCOC(=O)/C=C/c1ccc(O)c(O)c1 [ETHYL CAFFEATE] | 246 | 91.8 |  | 
18 | O=C(O)/C=C/c1ccc2c(c1)OCO2 | 28.8 |  |  | inhibition (Oocyte [19]): 79.7%
19 | COc1ccc2cc(C(=O)O)c(=O)oc2c1 | 168 | 96 |  | 
20 | O=C(O)c1cc2ccccc2oc1=O [COUMARIN-3-CARBOXYLIC ACID] | 282 | 84 | 3.6 | 
